Measurements as given in ChEMBL document CHEMBL3608241, “Molecular docking design and one-pot expeditious synthesis of novel 2,5-diarylpyrazolo[1,5-a]pyrimidin-7-amines as anti-inflammatory agents” (2015).

Assays:
Assay type in all cases: functional
Rattus norvegicus [1] = assay: Antiinflammatory activity in Wistar albino rat assessed as inhibition of carrageenan-induced paw edema at 50 mg/kg, po administered 30 mins prior to carrageenan challenge measured after 1 hr by plethysmometric analysis relative to control
How it was run: (§1)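 Male Wistar albino rats, 200-250 g, housed under standard light and temperature, fasted from 12 h before and through the experiment; groups of five. Oral dosing 30 min before 0.1 ml of 1% carrageenan in 0.9% saline was injected into the left hind paw plantar region. Controls received Tween 80 only. Paw volume was read by plethysmometer at 0 h and at 1-4 h. Inhibition (%) = (Vc − Vt)/Vc × 100; mean ± SEM.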

Rattus norvegicus [2] = assay: Antiinflammatory activity in Wistar albino rat assessed as inhibition of carrageenan-induced paw edema at 50 mg/kg, po administered 30 mins prior to carrageenan challenge measured after 4 hrs by plethysmometric analysis relative to control; how it was run: as §1
Rattus norvegicus [3] = assay: Antiinflammatory activity in Wistar albino rat assessed as inhibition of carrageenan-induced paw edema at 50 mg/kg, po administered 30 mins prior to carrageenan challenge measured after 3 hrs by plethysmometric analysis relative to control; how it was run: as §1
Rattus norvegicus [4] = assay: Antiinflammatory activity in Wistar albino rat assessed as inhibition of carrageenan-induced paw edema at 50 mg/kg, po administered 30 mins prior to carrageenan challenge measured after 2 hrs by plethysmometric analysis relative to control; how it was run: as §1
Rattus norvegicus [5] = assay: Antiinflammatory activity in Wistar albino rat assessed as inhibition of carrageenan-induced paw edema at 10 mg/kg, po administered 30 mins prior to carrageenan challenge measured after 3 hrs by plethysmometric analysis relative to control; how it was run: as §1
Rattus norvegicus [6] = assay: Antiinflammatory activity in Wistar albino rat assessed as inhibition of carrageenan-induced paw edema at 10 mg/kg, po administered 30 mins prior to carrageenan challenge measured after 4 hrs by plethysmometric analysis relative to control; how it was run: as §1
Rattus norvegicus [7] = assay: Antiinflammatory activity in Wistar albino rat assessed as inhibition of carrageenan-induced paw edema at 10 mg/kg, po administered 30 mins prior to carrageenan challenge measured after 1 hr by plethysmometric analysis relative to control; how it was run: as §1
Rattus norvegicus [8] = assay: Antiinflammatory activity in Wistar albino rat assessed as inhibition of carrageenan-induced paw edema at 10 mg/kg, po administered 30 mins prior to carrageenan challenge measured after 2 hrs by plethysmometric analysis relative to control
How it was run: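 Male Wistar albino rats, 200-250 g, fasted 12 hr before and during the test; groups of five. Oral dosing 30 min before sub-plantar injection of 0.1 ml carrageenan (1% in 0.9% saline) into left hind paw; controls got tween 80. Paw volume read by plethysmometer at 0 hr and 1-4 hr; % inhibition = (Vc−Vt)/Vc×100 against control; mean ± SEM.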

| Structure (SMILES) | inhibition in vivo at 50 mg/kg (Rattus norvegicus [1]) | inhibition in vivo at 50 mg/kg (Rattus norvegicus [2]) | inhibition in vivo at 50 mg/kg (Rattus norvegicus [3]) | inhibition in vivo at 50 mg/kg (Rattus norvegicus [4]) | inhibition in vivo at 10 mg/kg (Rattus norvegicus [5]) | inhibition in vivo at 10 mg/kg (Rattus norvegicus [6]) | inhibition in vivo at 10 mg/kg (Rattus norvegicus [7]) | inhibition in vivo at 10 mg/kg (Rattus norvegicus [8]) |
| --- | --- | --- | --- | --- | --- | --- | --- | --- |
| Cc1ccc(-c2cc3nc(-c4ccccc4)cc(N)n3n2)cc1 | 26.9% | 34.5% | 34.1% | 17.5% | – | – | – | – |
| Cc1ccc(-c2cc3nc(-c4ccc(Br)cc4)cc(N)n3n2)cc1 | 71.2% | 66.7% | 56.1% | 56.2% | – | – | – | – |
| Nc1cc(-c2ccc(Br)cc2)nc2cc(-c3ccccc3)nn12 | 65.4% | 66.7% | 56.1% | 63.8% | – | – | – | – |
| Cc1ccc(-c2cc(N)n3nc(-c4ccccc4)cc3n2)cc1 | 28.8% | 54.8% | 31.7% | 37.5% | – | – | – | – |
| Nc1cc(-c2ccc(Cl)cc2)nc2cc(-c3ccccc3)nn12 | 21.1% | 51.2% | 28% | 13.8% | – | – | – | – |
| Cc1ccc(-c2cc3nc(-c4ccc(F)cc4)cc(N)n3n2)cc1 | 28.8% | 64.3% | 26.8% | 65% | – | – | – | – |
| Cc1ccc(-c2cc(N)n3nc(-c4ccc(Cl)cc4)cc3n2)cc1 | 57.7% | 81% | 69.5% | 75% | – | – | – | – |
| Cc1ccc(-c2cc3nc(-c4ccc(Cl)cc4)cc(N)n3n2)cc1 | 59.6% | 67.8% | 64.6% | 67.5% | – | – | – | – |
| Nc1cc(-c2ccc(Br)cc2)nc2cc(-c3ccc(Cl)cc3)nn12 | 59.6% | 76.2% | 70.7% | 60% | – | – | – | – |
| Nc1cc(-c2ccc(Cl)cc2)nc2cc(-c3ccc(Br)cc3)nn12 | 13.5% | 65.5% | 56.1% | 72.5% | – | – | – | – |
| Cc1ccc(-c2cc(N)n3nc(-c4ccc(Br)cc4)cc3n2)cc1 | 67.3% | 64.3% | 73.2% | 76.2% | – | – | – | – |
| COc1ccc2c(c1)c(CC(=O)O)c(C)n2C(=O)c1ccc(Cl)cc1 [INDOMETHACIN] | – | – | – | – | 82.9% | 84.5% | 73.1% | 80% |
